The structures appear in SMILES notation. Active and inactive are the calls of the source. The calls are words filed in the database; no cut-off is given here. A value given as a limit tells only on which side of the number the result lay.

Experimental findings from ChEMBL document CHEMBL4725451, “Discovery of Tricyclic Xanthines as Agonists of the Cannabinoid-Activated Orphan G-Protein-Coupled Receptor GPR18” (ACS Med Chem Lett, 2020) are described below.

Test [1] has as its target T1, N-arachidonyl glycine receptor (Homo sapiens, UniProt Q14330).
T1 sequence (Q14330 whole entry): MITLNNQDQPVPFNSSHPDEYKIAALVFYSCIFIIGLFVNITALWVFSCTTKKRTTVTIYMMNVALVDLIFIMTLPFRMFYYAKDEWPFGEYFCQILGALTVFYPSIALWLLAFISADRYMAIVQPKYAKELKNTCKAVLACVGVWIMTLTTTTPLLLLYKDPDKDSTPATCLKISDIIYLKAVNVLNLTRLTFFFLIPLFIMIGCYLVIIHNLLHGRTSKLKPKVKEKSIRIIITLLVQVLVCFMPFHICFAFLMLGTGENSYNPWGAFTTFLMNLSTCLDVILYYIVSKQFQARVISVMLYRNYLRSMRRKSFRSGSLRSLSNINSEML
The experiment in a line: Agonist activity at Prolink1-tagged human GPR18 receptor expressed in CHO cells assessed as induction of beta-arrestin recruitment after 90 mins by beta-galactosidase based topcount luminescence analysis. It counts as cell-based.

Test [2] concerns the target T1, N-arachidonyl glycine receptor. The test is described as follows: Antagonist activity at Prolink1-tagged human GPR18 receptor expressed in CHO cells assessed as inhibition of THC-induced beta arrestin recruitment after 90 mins by beta-galactosidase based topcount luminescence analysis. The format is functional, cell-based.
Test [3] concerns the target T2, G-protein coupled receptor 55 (Homo sapiens, UniProt Q9Y2T6). The experiment in a line: Agonist activity at Prolink1-tagged human GPR55 receptor expressed in CHO cells assessed as induction of beta-arrestin recruitment after 90 mins by beta-galactosidase based topcount luminescence analysis. The format is cell-based.
Test [4] addresses T2, G-protein coupled receptor 55. The experiment in a line: Agonist activity at Prolink1-tagged human GPR55 receptor expressed in CHO cells assessed as induction of beta-arrestin recruitment at 10 uM after 90 mins by beta-galactosidase based topcount luminescence analysis relative to control. The format is cell-based. In short, it runs like this:
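CHO cells stably expressing GPR55, β2-arrestin recruitment detected by enzyme complementation and luminescence. Compounds tested at 10 μM; effect normalized to signal from 1 μM LPI.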

The target is the same in test [5]. The experiment in a line: Antagonist activity at Prolink1-tagged human GPR55 receptor expressed in CHO cells assessed as inhibition of lysophosphatidylinositol-induced beta arrestin recruitment after 90 mins by beta-galactosidase based topcount luminescence analysis. The format is functional, cell-based.
For test [6] the target is unchanged. The test is described as follows: Antagonist activity at Prolink1-tagged human GPR55 receptor expressed in CHO cells assessed as inhibition of lysophosphatidylinositol-induced beta arrestin recruitment at 10 uM after 90 mins by beta-galactosidase based topcount luminescence analysis relative to control. The format is functional, cell-based. In short, it runs like this: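 GPR55-expressing CHO cells, β-arrestin complementation luminescence. Percent inhibition by test compound at 10 μM of the response to 1 μM LPI.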

In test [7] the target is T3, N-arachidonyl glycine receptor (Homo sapiens) (UniProt Q14330).
T3 sequence (whole entry): T1 sequence (Q14330 whole entry)
The experiment in a line: Agonist activity at Prolink1-tagged human GPR18 receptor expressed in CHO cells assessed as induction of beta-arrestin recruitment at 10 uM after 90 mins by beta-galactosidase based topcount luminescence analysis relative to control. The format is cell-based. In short, it runs like this:
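CHO cells stably expressing human GPR18, β-arrestin enzyme-complementation assay with luminescence read-out. Test compound at 10 μM single concentration; signal normalized to that of 10 μM Δ9-THC.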

The target in test [8] is Cannabinoid receptor 1 (Homo sapiens) (UniProt P21554). The test is described as follows: Displacement of [3H]CP55,940 from human CB1 receptor expressed in CHO cell membranes after 2 hrs by liquid scintillation analysis. In short, it runs like this:
(§1)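 CB receptor radioligand binding: test compound at 10 μM single concentration, scored for displacement of a CB-specific radioligand and for any increase in bound radioligand.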

The target in test [9] is Cannabinoid receptor 2 (Homo sapiens) (UniProt P34972). The test is described as follows: Displacement of [3H]CP55,940 from human CB2 receptor expressed in CHO cell membranes after 2 hrs by liquid scintillation analysis. In short, it runs like this: as §1
Sequence of Cannabinoid receptor 2 (Homo sapiens) (P34972 whole entry): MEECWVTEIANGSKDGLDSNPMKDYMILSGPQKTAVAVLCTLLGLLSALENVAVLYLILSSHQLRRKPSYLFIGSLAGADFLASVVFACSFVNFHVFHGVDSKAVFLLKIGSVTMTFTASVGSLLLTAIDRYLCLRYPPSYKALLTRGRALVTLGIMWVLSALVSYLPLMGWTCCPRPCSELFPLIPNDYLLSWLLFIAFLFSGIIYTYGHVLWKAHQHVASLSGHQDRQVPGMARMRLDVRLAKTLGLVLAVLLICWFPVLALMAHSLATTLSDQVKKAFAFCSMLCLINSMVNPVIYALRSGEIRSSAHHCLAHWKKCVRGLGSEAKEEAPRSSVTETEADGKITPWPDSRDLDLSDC
Test [10] addresses T3, N-arachidonyl glycine receptor (Homo sapiens). The test is described as follows: Agonist activity at Prolink1-tagged human GPR18 receptor expressed in CHO cells assessed as induction of beta-arrestin recruitment by measuring maximum inhibition of 2-(3-(6-(4-chlorophenoxy)hexyloxy)benzylidene)-6,7-dihydro-2H-imidazo[2,1-b][1,3]thiazin-3(5H)-one at 1 uM after 90 mins by beta-galactosidase based topcount luminescence analysis. The format is cell-based. Conditions: filed as agonist. In short, it runs like this: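 Human GPR18 stably expressed in CHO cells, β-arrestin enzyme complementation. Antagonist concentration-inhibition curves run against a fixed 1 μM agonist stimulus. IC50 and maximal inhibition derived from curves; means of three independent experiments, each in duplicate.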

The target is the same in test [11]. The test is described as follows: Agonist activity at Prolink1-tagged human GPR18 receptor expressed in CHO cells assessed as effect on induction of beta-arrestin recruitment after 90 mins in presence of 3 to 20 uM […] antagonist 2-(3-(6-(4-chlorophenoxy)hexyloxy)benzylidene)-6,7-dihydro-2H-imidazo[2,1-b][1,3]thiazin-3(5H)-one by beta-galactosidase based topcount luminescence analysis. The format is cell-based. The conditions noted are these: filed as agonist.

Test [12] has the same target. The experiment in a line: Agonist activity at Prolink1-tagged human GPR18 receptor expressed in CHO cells assessed as increase in beta-arrestin recruitment at 1 uM in presence of THC at lower concentrations after 90 mins by beta-galactosidase based topcount luminescence analysis. It counts as cell-based. The conditions noted are these: filed as agonist. In short, it runs like this:
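GPR18-CHO β-arrestin recruitment assay. Fixed agonist at 1 μM combined with a THC concentration–response series. Means of three independent experiments in duplicate.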

The target is the same in test [13]. The experiment in a line: Agonist activity at Prolink1-tagged human GPR18 receptor expressed in CHO cells assessed as induction of beta-arrestin recruitment after 90 mins in presence of 3 uM THC by beta-galactosidase based topcount luminescence analysis. The format is cell-based. In short, it runs like this:
(§2)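 β-Arrestin recruitment in CHO cells expressing human GPR18. Agonist concentration–response curves recorded in the presence of fixed Δ9-THC (3 μM or 10 μM). Means of three independent experiments, each in duplicate.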

For test [14] the target is unchanged. The test is described as follows: Agonist activity at Prolink1-tagged human GPR18 receptor expressed in CHO cells assessed as induction of beta-arrestin recruitment after 90 mins in presence of 10 uM THC by beta-galactosidase based topcount luminescence analysis relative to control. It counts as cell-based. In short, it runs like this: as §2

T2 sequence (Q9Y2T6 whole entry): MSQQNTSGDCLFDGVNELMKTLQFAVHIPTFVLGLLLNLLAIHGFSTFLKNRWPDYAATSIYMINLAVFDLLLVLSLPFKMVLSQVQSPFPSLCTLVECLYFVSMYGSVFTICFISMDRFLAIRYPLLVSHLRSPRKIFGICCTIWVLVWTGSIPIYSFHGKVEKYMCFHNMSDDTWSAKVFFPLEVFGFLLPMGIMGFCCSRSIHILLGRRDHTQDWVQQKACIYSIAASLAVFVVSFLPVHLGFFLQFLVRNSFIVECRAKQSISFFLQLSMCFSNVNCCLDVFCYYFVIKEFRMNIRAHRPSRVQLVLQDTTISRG
Sequence of Cannabinoid receptor 1 (Homo sapiens) (P21554 whole entry): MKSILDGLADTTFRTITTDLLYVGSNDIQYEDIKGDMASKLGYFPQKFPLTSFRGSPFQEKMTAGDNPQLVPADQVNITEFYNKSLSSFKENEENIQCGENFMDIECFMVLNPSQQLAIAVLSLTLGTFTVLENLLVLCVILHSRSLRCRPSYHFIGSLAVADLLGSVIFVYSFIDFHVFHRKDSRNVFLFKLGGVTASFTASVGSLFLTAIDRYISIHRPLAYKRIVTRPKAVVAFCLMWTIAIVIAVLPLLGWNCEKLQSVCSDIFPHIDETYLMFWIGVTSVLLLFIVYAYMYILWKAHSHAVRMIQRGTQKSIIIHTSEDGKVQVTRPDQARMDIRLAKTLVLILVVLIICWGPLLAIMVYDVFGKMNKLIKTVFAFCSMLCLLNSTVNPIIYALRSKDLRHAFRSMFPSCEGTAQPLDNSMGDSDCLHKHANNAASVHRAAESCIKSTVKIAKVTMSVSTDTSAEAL

As to `C=C(C)[C@@H]1CCC(C)=C[C@H]1c1c(O)cc(O)cc1CCCCC`, the half-maximal effective concentration (EC50) in test [1] and in test [3] was greater than 10 µM in each case. For the same compound, the IC50 in test [2] and in test [5] was greater than 10 µM throughout. Further, the Activity in test [4] is 7%. For the same compound, the inhibition in test [6] came to 33%.
Regarding `CCN(CC)CCN1CCCn2c1nc1c2c(=O)n(C)c(=O)n1C`, the EC50 in test [1] and in [3] was greater than 10 µM in each case. For the same compound, the Activity in test [7] came to 39%; in test [4], 4%. The IC50 in [2] and in test [5] was greater than 10 µM throughout. Moreover, the inhibition in test [6] was -3%.
In the case of `Cn1c(=O)c2c(nc3n2CCN3CCc2c[nH]c3ccccc23)n(C)c1=O`, in [3], the EC50 is greater than 10 µM. The IC50 in [5] is greater than 10 µM.
As for `CCCn1c(=O)c2c(nc3n2CCCN3CCc2c[nH]c3ccccc23)n(CCC)c1=O`, the EC50 in test [1] and in test [3] was greater than 10 µM throughout. Besides, in test [7], the Activity is -12%. Moreover, the half-inhibitory concentration (IC50) in test [2] and in test [5] was greater than 10 µM in each case. The inhibition in test [6] was -4%.
`Cn1c(=O)c2c(nc3n2CCCCN3CCc2c[nH]c3ccccc23)n(C)c1=O`: the EC50 in test [3] is greater than 10 µM. The IC50 in test [5] is greater than 10 µM.
With `CCCCC/C=C\C/C=C\C/C=C\C/C=C\CCCC(=O)NCC(=O)O` [ARACHIDONOYL GLYCINE], the EC50 in test [1] is greater than 10 µM. Also, the IC50 in test [2] was greater than 10 µM.
Regarding `CCN1CCCn2c1nc1c2c(=O)n(C)c(=O)n1C`, the EC50 in test [1] and in test [3] was greater than 10 µM throughout. Further, the Activity was 2% in test [7] and -16% in [4]. Also, the IC50 in [2] and in [5] was greater than 10 µM in each case. Also, in test [6], the inhibition was found to be 17%.
As to `COCCN1CCCn2c1nc1c2c(=O)n(C)c(=O)n1C`, the EC50 in [1] and in test [3] was greater than 10 µM each time. The Activity in [7] (filed as agonist) came out at 40%; in [4], 18%. Further, the half-maximal inhibitory concentration (IC50) in test [2] and in [5] was greater than 10 µM in each case. Further, the inhibition in test [6] is -4%.
With `Cn1c(=O)c2c(nc3n2CCCN3Cc2ccc(Cl)cc2)n(C)c1=O`, the EC50 in test [1] and in test [3] was greater than 10 µM throughout. Besides, the Activity in test [7] is 6%; in [4] it was -9%. In addition, the IC50 in [2] and in test [5] was greater than 10 µM in each case. In addition, the inhibition in test [6] stood at 1%.
With `Cn1c(=O)c2c(nc3n2CCCN3CCc2ccc(Cl)cc2)n(C)c1=O`, the concentration for a half-maximal effect (EC50) in test [1] and in [3] was greater than 10 µM each time. Also, the Activity in [7] stood at 14%; in test [4] it was 10%. In addition, the concentration for half-maximal inhibition (IC50) in [2] and in test [5] was greater than 10 µM in each case.
Take `CCCCCN1CCCn2c1nc1c2c(=O)n(C)c(=O)n1C`: the half-maximal effective concentration (EC50) in [1] and in test [3] was greater than 10 µM throughout. For the same compound, the figures for the Activity in [7] and in test [4] were -1% and 10%, respectively. Also, the concentration for half-maximal inhibition (IC50) in [2] and in test [5] was greater than 10 µM in each case.
`Cn1c(=O)c2c(nc3n2CCCN3CCc2c[nH]c3ccccc23)n(C)c1=O`: the results for the EC50 in test [1] and in test [3] were 0.562 µM and greater than 10 µM, respectively. Also, in test [4], the Activity is -5%. The IC50 in test [5] was greater than 10 µM. The inhibition in test [6] came out at 20%; in test [10] it was 65%. In addition, the result in test [8], in [9] and in test [13] was inactive. Also, the outcome in test [11] and in test [12] was Active. In addition, in [14], the inhibition result is “inactive”.
For `Cn1c(=O)c2c(nc3n2CCN3c2ccc(O)cc2)n(C)c1=O`, the EC50 in test [1] and in test [3] was greater than 10 µM in each case. Besides, the values for the Activity in test [7] and in [4] were 22% and 13%, respectively. The half-maximal inhibitory concentration (IC50) in test [2] and in test [5] was greater than 10 µM in each case.
In the case of `COc1ccc(CCN2CCCn3c2nc2c3c(=O)n(C)c(=O)n2C)cc1`, the concentration for a half-maximal effect (EC50) in test [1] and in test [3] was greater than 10 µM in each case. Further, the Activity in test [7] is -2%; in test [4] it was -6%. For the same compound, the IC50 in test [2] and in [5] was greater than 10 µM in each case.
On to `CCCCN1CCCn2c1nc1c2c(=O)n(C)c(=O)n1C`, for which the EC50 in test [1] and in test [3] was greater than 10 µM throughout. Moreover, the Activity in test [7] is 26%; in test [4], -4%. Further, the IC50 in [2] and in test [5] was greater than 10 µM in each case. Besides, the inhibition in test [6] turned out to be 34%.
Turning to `COc1ccc(CCN2CCCn3c2nc2c3c(=O)n(C)c(=O)n2C)cc1OC`, the 50% effective concentration (EC50) in [1] and in test [3] was greater than 10 µM each time. Also, the Activity is -39% in test [7] and 15% in [4]. The IC50 in test [2] and in [5] was greater than 10 µM each time. In addition, in [6], the inhibition was determined as 32%.
In the case of `Cn1c(=O)c2c(nc3n2CCCN3CCc2ccccc2)n(C)c1=O`, the EC50 in test [1] and in test [3] was greater than 10 µM each time. For the same compound, the figures for the Activity in test [7] and in [4] were 2% and 16%, respectively. The IC50 in test [2] and in test [5] was greater than 10 µM each time. Moreover, in [6], the inhibition is -10%.
For the compound `CCCCCc1cc(O)c2c(c1)OC(C)(C)[C@@H]1CCC(C)=C[C@@H]21` [DRONABINOL], the EC50 in test [3] is greater than 10 µM. Further, the Activity in [4] is -4%.
